According to ChEMBL document CHEMBL1127051, “Vanilloids. 1. Analogs of capsaicin with antinociceptive and antiinflammatory activity” (J Med Chem, 1993):

Experiments:
Rattus norvegicus [1] = assay: Percentage analgesia by using rat hot plate test after oral administration at 150 mg/kg; assay type: functional
Summary of the method: (§1)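 Rats fasted 18 h, prescreened on a 55 ± 0.5 °C hot plate (latency <12 s, else lowest <30 s) to set the 0 h value. Groups of 8 dosed orally in sesame oil (1 mL/200 g); latency read at 1.5, 3, 5 h (24 h if persisting). %analgesia = [(LT(t) − LT(0))/(60 − LT(0))]×100, taken at the time of maximal latency.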

[2] = Acute toxicity after intraperitoneal dose at 200 mg/kg in mice; assay type: organism-based; design: dose 200 mg/kg, route intraperitoneal; conditions: mouse, in vivo, ip, read-out: Lethality
Summary of the method: (§2)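 Single intraperitoneal dose at the listed mg/kg; acute toxicity scored as % lethality = number of deaths / number of animals dosed, 7–10 animals per group.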

Mus musculus [3] = assay: Latency time measured by mouse hot plate test after subcutaneous administration at 200 mg/kg; assay type: functional; design: unit: s
Summary of the method: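 Male CF-1 mice, 8 per group, given test agent sc in 0.2 mL ethanol/Tween-80/saline (10/10/80); dose 0.68 mmol (200 mg/kg for capsaicin). Placed on copper surface held at 55 ± 0.5 °C. Paw-response latency (s) reported as group mean ± SD; pretest latency ~5 s.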

Mus musculus [4] = assay: Percentage inhibition in mouse by using Croton oil-inflamed mouse ear test (topical dosing).; assay type: functional; design: concentration or dose not given beside the values
Summary of the method: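 Male Cox ICR mice (25–35 g), 10 per group. Left ear given 25 μL of 1% compound in ethanol, repeated ~17 h later; 1 h after that, both ears given 25 μL 2% croton oil. After 4 h, 5 mm ear punches weighed. % inhibition = [(C − T1)/C]×100, using left-minus-right weight differences versus vehicle controls.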

Rattus norvegicus [5] = assay: Percentage analgesia by rat hot plate test after oral administration at 300 mg/kg.; assay type: functional; summary of the method: as §1
Mus musculus [6] = species on record: Mus musculus; assay: Ratio of the number of responders to the number of animals tested; 6/6; assay type: functional
Mus musculus [7] = species on record: Mus musculus; assay: Ratio of the number of responders to the number of animals tested; 7/8; assay type: functional
[8] = Acute toxicity after intraperitoneal dose at 50 mg/kg in mice; assay type: organism-based; design: dose 50 mg/kg, route intraperitoneal; conditions: mouse, in vivo, ip, read-out: Lethality; summary of the method: as §2
Mus musculus [9] = species on record: Mus musculus; assay: Ratio of the number of responders to the number of animals tested; 6/8; assay type: functional
[10] = Acute toxicity after intraperitoneal dose at 100 mg/kg in mice; assay type: organism-based; design: dose 100 mg/kg, route intraperitoneal; conditions: mouse, in vivo, ip, read-out: Lethality; summary of the method: as §2
Mus musculus [11] = species on record: Mus musculus; assay: Ratio of the number of responders to the number of animals tested; 4/8; assay type: functional
Mus musculus [12] = species on record: Mus musculus; assay: Ratio of the number of responders to the number of animals tested; 0/8; assay type: functional
[13] = Acute toxicity after intraperitoneal dose at 15 mg/kg in mice; assay type: organism-based; design: dose 15 mg/kg, route intraperitoneal; conditions: mouse, in vivo, ip, read-out: Lethality; summary of the method: as §2
Mus musculus [14] = species on record: Mus musculus; assay: Ratio of the number of responders to the number of animals tested; 6/7; assay type: functional
Summary of the method: (§3)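 Male CF-1 mice, 8 per group, dosed sc in 0.2 mL ethanol/Tween-80/saline (10/10/80). Latency read on a copper hot plate held at 55 ± 0.5 °C, with a pretest latency of about 5 s; reported as mean latency (s) ± SD. A responder is an animal whose latency exceeds the vehicle-control mean plus 2 SD; response = responders/animals tested.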

Mus musculus [15] = assay: Latency time measured by mouse hot plate test after subcutaneous administration at 40 mg/kg; assay type: functional; summary of the method: as §3

| Compound | mortality [2] [%] | Latency (Mus musculus [3]) | Inhibition (Mus musculus [4]) [%] | Analgesia (Rattus norvegicus [5]) [%] | also measured |
| --- | --- | --- | --- | --- | --- |
| CCCCCC/C=C\CCCCCCCCCCNC(=O)Cc1ccc(O)c(OC)c1 | – | – | – | – | Analgesia (Rattus norvegicus [1]): 62% |
| CCCCCCC/C=C\CCCCCCCCCC(=O)NCc1ccc(O)c(OC)c1 | 40 | 35.7 | 76.9 | 43 | – |
| CCCCCCCC[C@H]1O[C@H]1CCCCCCCC(=O)NCc1ccc(O)c(OC)c1 | 40 | 13.5 | 54.5 | 5 | – |
| COc1cc(CC(=O)NC2CCCCCCC2)ccc1O | 80 | 34.2 | 34.7 | 4 | Response (Mus musculus [6]): 6 |
| CCCCCCCCCC(=O)CCCCCCCC(=O)NCc1ccc(O)c(OC)c1 | – | 11.2 | – | – | – |
| CCCCC/C=C\CCCCCCCCC(=O)NCc1ccc(O)c(OC)c1 | 10 | >48.8 | 79.3 | – | Response (Mus musculus [7]): 7 |
| C#CCCCCCCCCC(=O)NCc1ccc(O)c(OC)c1 | – | 17.1 | 36.4 | 15 | mortality [8]: 90% |
| CCCC/C=C/C/C=C\CCCCCCCCC(=O)NCc1ccc(O)c(OC)c1.CCCCC/C=C/C=C\CCCCCCCCC(=O)NCc1ccc(O)c(OC)c1 | 0 | >36.6 | 66.8 | 34 | Response (Mus musculus [9]): 6 |
| CCCC/C=C/CCCCCCCC(=O)NCc1ccc(O)c(OC)c1 | – | – | – | 22 | – |
| CCCCCc1ccc(C(=O)NCc2ccc(O)c(OC)c2)cc1 | – | 6.9 | 9.3 | – | mortality [8]: 60% |
| CCCCCCCCCC(C)CCCCCCCC(=O)NCc1ccc(O)c(OC)c1 (stereo not given) | – | 26.9 | 88.3 | – | mortality [10]: 40%; Response (Mus musculus [11]): 4 |
| COc1cc(CNC(=O)CCCCCCc2ccccc2)ccc1O | – | 6.8 | 46.2 | 1 | mortality [8]: 60% |
| CCCCCCCCCCCCCCCCCC(=O)NCc1ccc(O)c(OC)c1 | – | 5.9 | 11.3 | 3 | mortality [8]: 0%; Response (Mus musculus [12]): 0 |
| CCCCCCCCCNC(=O)Cc1ccc(O)c(OC)c1 | – | 22.3 | 80.7 | – | mortality [13]: 86% |
| CCCCCCCCCCCCNC(=O)Cc1ccc(O)c(OC)c1 | – | 5 | 55.3 | – | mortality [8]: 0% |
| CCCCCCCCCCNC(=O)Cc1ccc(O)c(OC)c1 | – | 5.3 | 58.1 | – | mortality [13]: 100% |
| COc1cc(CNC(=O)CCCC/C=C\C(C)C)ccc1O [ZUCAPSAICIN] | – | – | 79.5 | 0 | Response (Mus musculus [14]): 6; Latency (Mus musculus [15]): >39.9 |
| CCCCCCCC/C=C\CCCCCCCNC(=O)Cc1ccc(O)c(OC)c1 | – | – | – | 66 | – |
| CCCC/C=C\CCCCCCCCNC(=O)Cc1ccc(O)c(OC)c1 | – | – | – | 74 | – |
| CCCCCCC/C=C\CCCCCCCCCCCCC(=O)NCc1ccc(O)c(OC)c1 | 0 | – | 29 | – | – |
| CCCCC/C=C\C/C=C\CCCCCCCCNC(=O)Cc1ccc(O)c(OC)c1 | – | – | – | 89 | – |
| CCCCCCC/C=C/CCCCCCCCC(=O)NCc1ccc(O)c(OC)c1 | 60 | 7.1 | 10.9 | 37 | Response (Mus musculus [12]): 0 |
| CCCC(=O)NCc1ccc(O)c(OC)c1 | – | 10.8 | 3.2 | – | mortality [10]: 40%; Response (Mus musculus [11]): 4 |
| CCCCCCCCCCC(=O)NCc1ccc(O)c(OC)c1 | – | 47.7 | 29.6 | – | Response (Mus musculus [7]): 7; mortality [8]: 80% |
| CCCCCCCCCC/C=C\CCCCCC(=O)NCc1ccc(O)c(OC)c1 | 30 | 46.1 | 68.4 | 37 | – |
